Experiments:
[1] = species: Rattus norvegicus; assay: Antiinflammatory activity against trypsin hyperalgesia in rat at peroral dose of compound; conditions: po
[2] = Ratio of rotarod to that of staub tail; ND is activity not determined.; format: functional
In short: (§1)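 Oral rotorod ED50 divided by oral Straub tail ED50, both in mouse, as an index of sedative potential. Each ED50 from at least three doses, N=6 animals per dose.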

[3] = test system: Mus musculus; assay: Effective dose required for muscle relaxant profile evaluated by straub tail assay when administered perorally in mouse; format: functional; conditions: po
In short: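 Morphine-induced Straub tail model of muscle relaxant activity, mouse, with oral dosing. Oral testing followed only where ip inhibition at 100 mg/kg exceeded 50%. At least three doses, N=6 animals per dose group. ED50 in mg/kg.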

[4] = test system: Rattus norvegicus; assay: Percent inhibition of analgesia activity when administered perorally at 20 mg/kg in rat; format: functional
In short: (§2)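 Rat trypsin hyperalgesia model for mild analgesia. Compounds given orally, either as % inhibition at 20 mg/kg or as ED50 in mg/kg. Each compound tested two or three times.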

[5] = test system: Rattus norvegicus; assay: Inhibition of trypsin hyperalgesia when administered perorally in rat; format: functional; in short: as §2
[6] = test system: Mus musculus; assay: Effective dose required for muscle relaxant profile in mouse by rotarod assay, when compound administered perorally; format: functional; conditions: po
In short: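 Rotorod model of sedation, mouse, with oral dosing. Used for compounds that passed the Straub tail ip screen. At least three doses, N=6 animals per dose group. ED50 in mg/kg.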

[7] = test system: Mus musculus; assay: Percent inhibition of muscle relaxant profile evaluated by straub tail assay when administered intraperitoneally at 100 mg/kg in mouse; format: functional; conditions: route intraperitoneal; for % effect at 100 mg/kg: Mus musculus
In short: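 Morphine-induced Straub tail model of muscle relaxant activity, mouse. Compound given intraperitoneally at 100 mg/kg and read out as % inhibition.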

[8] = test system: Rattus norvegicus; assay: Antiinflammatory activity against 3h carrageenan pleurisy (cells) in rat at 20 mg/kg peroral administration; format: functional; conditions: route oral
In short: (§3)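 Rat 3 h carrageenan pleurisy model, read out as pleural cell count and as edema. Compounds given orally, either as % inhibition at 20 mg/kg or as ED50 in mg/kg. Each compound tested two or three times.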

[9] = test system: Rattus norvegicus; assay: Antiinflammatory activity against 3h carrageenan pleurisy (edma) in rat at 20 mg/kg peroral administration; format: functional; conditions: route oral; in short: as §3
[10] = Ratio of rotarod to that of staub tail; format: functional; in short: as §1
[11] = test system: Rattus norvegicus; assay: Antiinflammatory activity against 3h carrageenan pleurisy (cells) in rat peroral administration; format: functional; conditions: po; in short: as §3
[12] = test system: Rattus norvegicus; assay: Antiinflammatory activity against 3h carrageenan pleurisy (edma) in rat mg/kg peroral administration; format: functional; conditions: po; in short: as §3
[13] = test system: Rattus norvegicus; assay: Antiinflammatory activity against 3h carrageenan pleurisy (edma) in rat peroral administration; format: functional; conditions: po; in short: as §3
[14] = Ratio of rotarod to that of straub tail; format: functional
In short: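 Ratio of oral rotorod ED50 (sedation) to oral ED50 in the morphine-induced Straub tail test. Only compounds giving >50% inhibition in the Straub tail test at 100 mg/kg ip went on to oral testing in both assays. Each assay generally used at least three doses with N=6 animals per dose group; variability approximately 15%.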

[15] = Rattus norvegicus, po, read-out: ED50

With `COc1ccc2cc([C@H](C)C(=O)O)ccc2c1` [NAPROXEN] the ED50 [1] was 14 mg/kg.
`NC(=O)/C=C1\CCc2c(Cl)cc(F)cc21` (stereo in doubt) [listing 1 of 2 here] gave a Ratio [2] of 1.3.
Work on `NC(=O)/C=C1\CCc2c(Cl)cc(F)cc21` (stereo in doubt) [listing 2 of 2 here] yielded an ED50 [3] of 73 mg/kg, an inhibition in vivo at 20 mg/kg ([4]; Rattus norvegicus, po) of 70% and an ED50 [5, 15] of 7 mg/kg. It also gave an ED50 [6] of 96 mg/kg.
For `CNC(=O)/C=C1\CCc2c(C)cc(F)cc21`, the % effect at 100 mg/kg ([7]; ip) was 67%, the inhibition in vivo at 20 mg/kg [8] was 15% and the inhibition in vivo at 20 mg/kg ([4]; Rattus norvegicus, po) was 77%. It also gave an inhibition in vivo at 20 mg/kg [9] of 40%.
`CNC(=O)/C=C1\CCc2cc(Cl)cc(Cl)c21` showed a % effect at 100 mg/kg ([7]; ip) of 50%, an inhibition in vivo at 20 mg/kg [8] of 0% and an inhibition in vivo at 20 mg/kg ([4]; Rattus norvegicus, po) of 22%. For the same compound, the inhibition in vivo at 20 mg/kg [9] was 34%.
`O=C(/C=C1\CCc2cc(Cl)c(F)cc21)NC1CC1` showed an inhibition in vivo at 20 mg/kg ([4]; Rattus norvegicus, po) of 27%.
Work on `NC(=O)/C=C1\CCc2cc(Cl)c(F)cc21` yielded a % effect at 100 mg/kg ([7]; ip) of 100%, an ED50 [3] of 50 mg/kg and a Ratio [10] of 1.1. For the same compound, the inhibition in vivo at 20 mg/kg ([4]; Rattus norvegicus, po) was 19% and the ED50 [6] was 56 mg/kg.
For `CC(C)Cc1ccc(C(C)C(=O)O)cc1` (centres undefined) [IBUPROFEN], the ED50 [8] was 34 mg/kg and the ED50 [9] was 8 mg/kg.
Work on `Cc1cc(Cl)c2c(c1)/C(=C/C(N)=O)CC2` yielded an ED50 [11] of over 25 mg/kg and an ED50 [12] of over 25 mg/kg.
For `NC(=O)/C=C1\CCc2c(Cl)cc(Cl)cc21`, the % effect [7] was 0%, the ED50 [11] was 25 mg/kg and the ED50 [5, 15] was 4.1 mg/kg. For the same compound, the ED50 [13] was 20 mg/kg.
For `NC(=O)/C=C1\CCc2cc(Cl)cc(Cl)c21`, the % effect at 100 mg/kg ([7]; ip) was 100%, the ED50 [3] was under 100 mg/kg and the ED50 [8] was 5 mg/kg. The inhibition in vivo at 20 mg/kg ([4]; Rattus norvegicus, po) was 79%, the ED50 [9] was 34 mg/kg and the ED50 [5, 15] was over 10 mg/kg. For the same compound, the ED50 [6] was 55 mg/kg.
With `NC(=O)/C=C1\CCc2c(Br)cc(F)cc21` the ED50 [11] was over 20 mg/kg and the ED50 [13] was over 20 mg/kg.
Work on `CNC(=O)/C=C1\CCc2cc(Cl)c(F)cc21` yielded a % effect at 100 mg/kg ([7]; ip) of 17% and an inhibition in vivo at 20 mg/kg ([4]; Rattus norvegicus, po) of 22%.
`NC(=O)/C=C1\CCc2c(F)cc(F)cc21` showed an inhibition in vivo at 100 mg/kg ([7]; ip) of 100%, an ED50 [3] of 68.7 mg/kg and an ED50 [11] of 19 mg/kg. The Ratio [14] was 2, the inhibition in vivo at 20 mg/kg ([4]; route oral) was 100% and the ED50 [9] was 15 mg/kg. It also gave an ED50 [5, 15] of 4 mg/kg.
`Cc1cc(F)cc2c1CC/C2=C\C(=O)NC1CC1` showed an inhibition in vivo at 20 mg/kg [8] of 5%, an inhibition in vivo at 20 mg/kg ([4]; route oral) of 97% and an inhibition in vivo at 20 mg/kg [9] of 7%.
For `O=C(/C=C1\CCc2c(Cl)cc(F)cc21)NC1CC1`, the % effect at 100 mg/kg ([7]; ip) was 100%, the ED50 [3] was 44 mg/kg and the Ratio [10] was 1. For the same compound, the inhibition in vivo at 20 mg/kg ([4]; Rattus norvegicus, po) was 75%, the ED50 [5, 15] was 0.9 mg/kg and the ED50 [6] was 44 mg/kg.
Work on `Cc1cc(F)cc2c1CC/C2=C\C(N)=O` yielded a % effect [7] of 0%, an inhibition in vivo at 20 mg/kg [8] of 11% and an inhibition in vivo at 20 mg/kg ([4]; Rattus norvegicus, po) of 92%. The inhibition in vivo at 20 mg/kg [9] was 24% and the ED50 [5, 15] was 10 mg/kg.
`CNC(=O)/C=C1\CCc2c(Cl)cc(F)cc21` gave a % effect at 100 mg/kg ([7]; ip) of 50%, an ED50 [11] of 8 mg/kg and an inhibition in vivo at 20 mg/kg ([4]; route oral) of 100%. The ED50 [5, 15] was 1.4 mg/kg and the ED50 [13] was 5 mg/kg.
For `CNC(=O)/C=C1\CCc2c(Cl)cc(Cl)cc21`, the % effect at 100 mg/kg ([7]; ip) was 83%, the ED50 [3] was over 100 mg/kg and the inhibition in vivo at 20 mg/kg [8] was 9%. The inhibition in vivo at 20 mg/kg ([4]; Rattus norvegicus, po) was 12%.
For `NC(=O)/C=C1\CCc2c(F)cc(Cl)cc21`, the % effect at 100 mg/kg ([7]; ip) was 33%, the inhibition in vivo at 20 mg/kg [8] was 34% and the inhibition in vivo at 20 mg/kg [9] was 36%. It also gave an ED50 [5, 15] of over 10 mg/kg.
`O=C(/C=C1\CCc2c(F)cc(Cl)cc21)NC1CC1` gave an inhibition in vivo at 20 mg/kg ([4]; Rattus norvegicus, po) of 31%.
Work on `NC(=O)/C=C1\CCc2c(Cl)cc(F)cc21` (stereo in doubt; 3) yielded a % effect [7] of 0%, an ED50 [11] of 11 mg/kg and an Inhibition ([4]; route oral, 20 mg/kg) of 79%. The ED50 [5] was 4 mg/kg and the ED50 [13] was 11 mg/kg.

— ChEMBL document CHEMBL1145956, “Indanylidenes. 2. Design and synthesis of (E)-2-(4-chloro-6-fluoro-1-indanylidene)-N-methylacetamide, a potent antiinflammatory and analgesic agent without centrally acting muscle relaxant activity” (2003)
